Test results as given in publication PMC4040677 (Cell Death & Disease, 2014).

Experiments:
[1] = Cold sensitivity/hyperalgesia; type: in vivo, rats; conditions: hindpaw withdrawal latency, 4.5 °C water
Procedure, shortened: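 One rat hindpaw per immersion was placed in cold (4.5 °C) water. Paw-withdrawal latency was timed with a 1/100 s digital timer, with a 20 s maximum cutoff.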

[2] = type: in vivo; conditions: Pt in plasma, rat, intravenous
[3] = Pt excretion in urine and feces by atomic absorption spectroscopy; type: in vivo, rat; conditions: 24 h after intravenous administration
[4] = Sensitivity to noxious heat; type: in vivo, rats; conditions: hind paws
Procedure, shortened: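 After 15 min acclimation, radiant heat was applied to the rat hindpaw with a thermal paw stimulator. Intensity was set so vehicle-treated rats lifted or licked the paw at about 10 s. Withdrawal latency was recorded with a 20 s cutoff.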

Histopathology = type: in vivo, female Balb/c mice; conditions: H&E, day 28 after intravenous administration, mice
Procedure, shortened: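 Liver and kidney were fixed in 4% paraformaldehyde, moved to 70% ethanol after 20 h, and paraffin-embedded. Serial 8 μm medio-lateral sections were H&E-stained and examined by light microscopy at x20.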

MCF-7 cells = assay: Xenograft model of breast cancer; type: in vivo, BALB/c nude mice
Procedure, shortened: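 Female nude BALB/c mice (6 wk, 20–30 g, pathogen-free) received 7.5 × 10^6 MCF-7 cells in the right flank. Cells were cultured in DMEM with 10% FBS and penicillin/streptomycin. Tumors grew 4 weeks without hormone, then weekly s.c. 17β-oestradiol valerate (0.1 mg/kg, sesame oil). At ~100 mm3, mice were randomized and given a single i.v. dose (5 or 10 mg/kg) or saline. Calliper volumes, (L×W²)/2, were taken every 3 days for 30 days; ANOVA/t-test, P<0.05.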

N.N.[Cl][Pt][Cl] [cisplatin]
cold hyperalgesia / hindpaw sensitivity to cold [1]: significantly increased | AUC0–24 [2]: 40.38±6.2 h-μg/ml | CL [2]: 7.98 ± 1.2 mL/h | Cmax [2]: 22620 ± 1800 ng/mL | 24-h cumulative Pt excretion [3]: 31.6±3.4% | thermal response / hindpaw sensitivity to noxious heat [4]: significantly increased | histopathological changes in kidneys (Histopathology): focal subcapsular tubular vacuolization, dilated subcapsular space and consistent basophilia | histopathological changes in liver (Histopathology): dilated intra-lobular spaces and evident edema | average tumor volume (MCF-7 cells; 10 mg/kg single intravenous, after 30 days, saline 249.32±43.97): 233.67±50.71 mm^3 | reduction of tumor mass (MCF-7 cells; solid tumor-bearing mice): ~10%
